How the values were obtained:
Settings in all cases: stereoisomer not certain
OR10H3 (Homo sapiens) = molecular target: T1, OR10H3 (Homo sapiens) (UniProt O60404)
T1 sequence (whole entry): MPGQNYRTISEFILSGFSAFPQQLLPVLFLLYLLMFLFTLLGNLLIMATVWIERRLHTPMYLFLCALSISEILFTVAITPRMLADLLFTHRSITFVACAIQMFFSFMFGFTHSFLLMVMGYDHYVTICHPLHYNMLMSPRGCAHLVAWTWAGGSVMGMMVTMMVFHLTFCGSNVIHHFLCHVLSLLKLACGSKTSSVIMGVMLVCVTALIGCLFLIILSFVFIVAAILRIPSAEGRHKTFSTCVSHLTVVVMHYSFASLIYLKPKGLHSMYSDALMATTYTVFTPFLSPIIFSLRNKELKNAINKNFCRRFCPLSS
How it was run: (§1)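 Each entry records the cell line, G-protein, co-transfected protein and tags used. Methods varied with the source, often transient luciferase assays in mammalian cell lines. A receptor–molecule pair is called responsive (active) if the original authors judged its signal statistically different from baseline and non-responsive (inactive) otherwise.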

OR10H4 (Homo sapiens) = molecular target: T2, OR10H4 (Homo sapiens) (UniProt Q8NGA5)
T2 sequence (whole entry): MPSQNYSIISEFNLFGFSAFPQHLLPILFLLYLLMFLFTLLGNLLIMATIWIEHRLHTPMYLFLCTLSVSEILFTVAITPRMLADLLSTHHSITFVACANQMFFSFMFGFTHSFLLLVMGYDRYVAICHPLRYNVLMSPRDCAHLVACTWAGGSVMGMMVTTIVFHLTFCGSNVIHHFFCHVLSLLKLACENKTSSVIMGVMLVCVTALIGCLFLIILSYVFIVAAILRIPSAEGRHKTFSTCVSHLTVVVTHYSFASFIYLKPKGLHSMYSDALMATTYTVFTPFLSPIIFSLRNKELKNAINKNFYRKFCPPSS
How it was run: as §1

OR10H5 (Homo sapiens) = molecular target: T3, OR10H5 (Homo sapiens) (UniProt Q8NGA6)
T3 sequence (whole entry): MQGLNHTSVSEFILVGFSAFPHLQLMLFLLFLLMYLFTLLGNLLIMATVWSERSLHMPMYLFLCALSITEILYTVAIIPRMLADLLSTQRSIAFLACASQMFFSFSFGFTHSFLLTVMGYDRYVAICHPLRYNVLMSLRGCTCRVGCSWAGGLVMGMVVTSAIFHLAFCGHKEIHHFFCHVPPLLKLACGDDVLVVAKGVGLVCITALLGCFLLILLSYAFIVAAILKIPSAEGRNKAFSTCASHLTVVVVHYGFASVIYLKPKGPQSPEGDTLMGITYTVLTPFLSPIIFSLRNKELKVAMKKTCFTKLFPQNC
How it was run: as §1

OR10J1 (Homo sapiens) = molecular target: T4, OR10J1 (Homo sapiens) (UniProt P30954)
T4 sequence (whole entry): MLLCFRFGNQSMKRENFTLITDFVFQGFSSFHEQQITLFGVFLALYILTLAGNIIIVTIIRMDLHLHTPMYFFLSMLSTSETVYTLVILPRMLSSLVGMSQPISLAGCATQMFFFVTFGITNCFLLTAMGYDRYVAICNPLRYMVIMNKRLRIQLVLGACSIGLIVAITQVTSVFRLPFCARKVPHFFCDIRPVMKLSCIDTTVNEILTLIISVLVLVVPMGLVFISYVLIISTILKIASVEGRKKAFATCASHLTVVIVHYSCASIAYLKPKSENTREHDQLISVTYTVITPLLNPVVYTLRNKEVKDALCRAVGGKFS
How it was run: as §1

OR10J3 (Homo sapiens) = molecular target: T5, OR10J3 (Homo sapiens) (UniProt Q5JRS4)
T5 sequence (whole entry): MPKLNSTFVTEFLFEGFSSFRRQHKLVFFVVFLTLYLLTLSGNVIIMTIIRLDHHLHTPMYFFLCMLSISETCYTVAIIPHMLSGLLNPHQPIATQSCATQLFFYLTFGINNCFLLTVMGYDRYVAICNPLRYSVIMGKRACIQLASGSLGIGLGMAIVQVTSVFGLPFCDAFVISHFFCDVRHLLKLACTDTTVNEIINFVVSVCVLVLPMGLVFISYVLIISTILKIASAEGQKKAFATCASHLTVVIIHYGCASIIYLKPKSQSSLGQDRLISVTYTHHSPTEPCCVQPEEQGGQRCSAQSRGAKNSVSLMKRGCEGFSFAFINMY
How it was run: as §1

OR10J5 (Homo sapiens) = molecular target: T6, OR10J5 (Homo sapiens) (UniProt Q8NHC4)
T6 sequence (whole entry): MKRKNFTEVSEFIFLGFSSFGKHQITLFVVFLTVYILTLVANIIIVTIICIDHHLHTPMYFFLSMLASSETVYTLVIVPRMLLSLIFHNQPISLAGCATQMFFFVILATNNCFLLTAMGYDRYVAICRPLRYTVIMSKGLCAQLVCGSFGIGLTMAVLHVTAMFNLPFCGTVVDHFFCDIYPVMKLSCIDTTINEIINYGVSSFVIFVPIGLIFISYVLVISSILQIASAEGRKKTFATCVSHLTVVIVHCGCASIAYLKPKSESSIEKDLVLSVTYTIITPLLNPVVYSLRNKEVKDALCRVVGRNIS
How it was run: as §1

OR10K1 (Homo sapiens) = molecular target: T7, OR10K1 (Homo sapiens) (UniProt Q8NGX5)
T7 sequence (whole entry): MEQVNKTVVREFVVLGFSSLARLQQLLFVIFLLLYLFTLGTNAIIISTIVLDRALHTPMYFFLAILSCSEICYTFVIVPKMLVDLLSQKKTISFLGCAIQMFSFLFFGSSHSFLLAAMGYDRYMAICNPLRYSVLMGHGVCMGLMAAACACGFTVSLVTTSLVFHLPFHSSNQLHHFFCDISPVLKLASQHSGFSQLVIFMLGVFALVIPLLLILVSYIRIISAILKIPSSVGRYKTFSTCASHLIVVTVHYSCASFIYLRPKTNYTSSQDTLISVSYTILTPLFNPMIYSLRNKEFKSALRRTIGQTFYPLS
How it was run: as §1

OR10K2 (Homo sapiens) = molecular target: T8, OR10K2 (Homo sapiens) (UniProt Q6IF99)
T8 sequence (whole entry): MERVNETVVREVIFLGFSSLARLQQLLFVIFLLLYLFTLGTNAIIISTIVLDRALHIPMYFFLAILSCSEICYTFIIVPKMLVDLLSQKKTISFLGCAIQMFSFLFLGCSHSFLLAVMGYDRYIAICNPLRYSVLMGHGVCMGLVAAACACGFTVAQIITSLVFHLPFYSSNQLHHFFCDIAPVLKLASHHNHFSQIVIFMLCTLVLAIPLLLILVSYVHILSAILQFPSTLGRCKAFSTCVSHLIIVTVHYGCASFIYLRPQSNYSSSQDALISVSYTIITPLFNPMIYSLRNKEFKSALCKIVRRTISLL
How it was run: as §1

OR10P1 (Homo sapiens) = molecular target: T9, OR10P1 (Homo sapiens) (UniProt Q8NGE3)
T9 sequence (whole entry): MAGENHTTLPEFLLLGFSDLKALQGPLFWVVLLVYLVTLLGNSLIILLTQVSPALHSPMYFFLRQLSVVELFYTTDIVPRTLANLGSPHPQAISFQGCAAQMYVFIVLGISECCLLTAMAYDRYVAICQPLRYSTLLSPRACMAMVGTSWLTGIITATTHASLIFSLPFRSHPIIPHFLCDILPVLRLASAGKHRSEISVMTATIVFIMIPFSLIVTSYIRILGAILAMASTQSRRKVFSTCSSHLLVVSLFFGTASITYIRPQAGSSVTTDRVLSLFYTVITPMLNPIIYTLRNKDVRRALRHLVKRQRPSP
How it was run: as §1

OR10Q1 (Homo sapiens) = molecular target: T10, OR10Q1 (Homo sapiens) (UniProt Q8NGQ4)
T10 sequence (whole entry): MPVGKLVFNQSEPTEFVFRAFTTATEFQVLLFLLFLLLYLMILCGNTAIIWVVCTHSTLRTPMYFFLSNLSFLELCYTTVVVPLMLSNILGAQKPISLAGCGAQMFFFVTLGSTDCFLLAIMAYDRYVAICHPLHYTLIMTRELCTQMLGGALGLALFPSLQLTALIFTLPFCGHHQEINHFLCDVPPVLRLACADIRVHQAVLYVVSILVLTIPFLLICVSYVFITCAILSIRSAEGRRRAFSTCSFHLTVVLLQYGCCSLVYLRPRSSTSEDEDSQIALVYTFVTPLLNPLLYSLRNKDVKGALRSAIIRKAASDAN
How it was run: as §1

Measured: odorant receptor agonist call

CCCCCC(=O)C(C)C(C)=O (stereo not given)
inactive: all assays above

Reference: the M2OR odorant receptor database
